Measured values reported in ChEMBL document CHEMBL2375244 (J Med Chem, 2013).
Active and inactive are the calls of the source. No cut-off for these calls is given here.

Columns and labels:
CDK2/Cyclin A2 [1] = molecular target: T1, CDK2/Cyclin A2 (Homo sapiens, UniProt P24941); assay: Inhibition of human CDK2/Cyclin A2 using PKTPKKAKKL as substrate by fluorescence assay; type: protein-complex assay
NCI-H929 = assay: Induction of apoptosis in human NCI-H929 cells assessed as increase in cleaved caspase-3 level at […] after 24 hrs by FACS flow cytometric analysis relative to control; type: functional
[2] = molecular target: Cyclin-dependent kinase 2 (Homo sapiens) (UniProt P24941); assay: Inhibition of CDK2-mediated Rb phosphorylation at Ser 807/811 in human NCI-H929 cells at […] after 24 hrs by immunoblotting analysis; type: cell-based
A673 [3] = assay: Induction of apoptosis in human A673 cells assessed as caspase-3 activation after 24 hrs by luminescence assay; type: functional, cell-based; settings: A673, 24 h
Procedure, shortened: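 Caspase-3/7 activation measured with a Caspase-Glo 3/7 luminescent assay. Cells were plated as for the high-throughput viability assay and exposed for 24 h to serial dilutions. EC50 was obtained from the dose-response.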

[4] = Cytotoxicity against human NCI-H929 cells after 72 hrs by resazurin/resorufin-based fluorescence assay; type: functional, cell-based; settings: NCI-H929, 72 h
T47D = assay: Cytotoxicity against human T47D cells after 72 hrs by resazurin/resorufin-based fluorescence assay; type: functional, cell-based
A673 [5] = assay: Cytotoxicity against human A673 cells after 72 hrs by resazurin/resorufin-based fluorescence assay; type: functional, cell-based; settings: A673, 72 h
SK-BR-3 = assay: Cytotoxicity against human SK-BR-3 cells after 72 hrs by resazurin/resorufin-based fluorescence assay; type: functional, cell-based; settings: SK-BR-3, 72 h
Procedure, shortened: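 CellTiter-Blue viability: 1200 cells per well seeded, incubated overnight at 37 °C, 5% CO₂; drugs serially diluted 2:3 in medium, four replicate wells per concentration plus four diluent-only control wells; 72 h exposure; resazurin reduction to resorufin read by fluorescence (579 nm ex/584 nm em). IC50 is the average of three data sets, each using nine concentrations between 0.004 μM and 12.5 μM.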

[6] = Cytotoxicity against mouse GC-1 cells after 72 hrs by MTT assay; type: functional, cell-based; settings: GC-1, 72 h
Procedure, shortened: (§1)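 Cells kept in RPMI or DMEM with 10% FBS at 37 °C, 5% CO₂ and allowed to attach overnight; 72 h with increasing inhibitor concentrations; then 1 mg/mL MTT for 3 h, DMSO solubilisation, OD read at 540 nm. Testis lines had culture conditions adapted to them. Dose-response in triplicate, 9 concentrations between 0.02 and 100 μM, averaged.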

[7] = Cytotoxicity against mouse TM4 cells after 72 hrs by MTT assay; type: functional, cell-based; settings: TM4, 72 h; procedure, shortened: as §1
[8] = Cytotoxicity against mouse GC-2 cells after 72 hrs by MTT assay; type: functional, cell-based; settings: GC-2, 72 h; procedure, shortened: as §1
MDA-MB-468 = assay: Cytotoxicity against human MDA-MB-468 cells after 72 hrs by MTT assay; type: functional, cell-based; settings: MDA-MB-468, 72 h; procedure, shortened: as §1
[9] = molecular target: CDK9/cyclin T1 (Homo sapiens) (UniProt O60563+P50750); assay: Inhibition of human CDK9/CyclinT1 at 0.1 uM incubated for 15 mins prior to substrate addition measured after 90 mins by P33-radiolabeled assay relative to control; type: protein-complex assay
Procedure, shortened: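 Kinome profiling (339-kinase panel) by a contract lab using a P33-radiolabel assay. Each kinase was tested at a single compound concentration of 0.1 μM, in duplicate, with ATP at 10 μM.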

[10] = molecular target: CDK2/Cyclin A2 (Homo sapiens) (UniProt P24941+P20248); assay: Inhibition of human CDK2/Cyclin A at 0.1 uM incubated for 15 mins prior to substrate addition measured after 90 mins by P33-radiolabeled assay relative to control; type: protein-complex assay
[11] = molecular target: CDK4/Cyclin D3 (Homo sapiens) (UniProt P11802+P30281); assay: Inhibition of human CDK4/Cyclin D3 at 0.1 uM incubated for 15 mins prior to substrate addition measured after 90 mins by P33-radiolabeled assay relative to control; type: protein-complex assay
[12] = molecular target: CDK1/Cyclin E (Homo sapiens) (UniProt P06493+P24864); assay: Inhibition of human CDK1/Cyclin E at 0.1 uM incubated for 15 mins prior to substrate addition measured after 90 mins by P33-radiolabeled assay relative to control; type: protein-complex assay
Chain of CDK1/Cyclin E (Homo sapiens) (P06493 whole entry, looked up): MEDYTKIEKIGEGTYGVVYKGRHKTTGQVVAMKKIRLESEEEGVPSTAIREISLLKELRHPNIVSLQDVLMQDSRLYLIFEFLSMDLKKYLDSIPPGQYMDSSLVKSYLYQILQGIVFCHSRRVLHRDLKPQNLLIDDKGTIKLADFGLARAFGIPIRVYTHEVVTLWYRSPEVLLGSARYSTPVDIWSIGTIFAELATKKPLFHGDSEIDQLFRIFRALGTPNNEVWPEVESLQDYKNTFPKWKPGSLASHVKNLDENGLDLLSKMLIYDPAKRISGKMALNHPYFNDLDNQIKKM
Chain of CDK1/Cyclin E (Homo sapiens) (P24864 whole entry, looked up): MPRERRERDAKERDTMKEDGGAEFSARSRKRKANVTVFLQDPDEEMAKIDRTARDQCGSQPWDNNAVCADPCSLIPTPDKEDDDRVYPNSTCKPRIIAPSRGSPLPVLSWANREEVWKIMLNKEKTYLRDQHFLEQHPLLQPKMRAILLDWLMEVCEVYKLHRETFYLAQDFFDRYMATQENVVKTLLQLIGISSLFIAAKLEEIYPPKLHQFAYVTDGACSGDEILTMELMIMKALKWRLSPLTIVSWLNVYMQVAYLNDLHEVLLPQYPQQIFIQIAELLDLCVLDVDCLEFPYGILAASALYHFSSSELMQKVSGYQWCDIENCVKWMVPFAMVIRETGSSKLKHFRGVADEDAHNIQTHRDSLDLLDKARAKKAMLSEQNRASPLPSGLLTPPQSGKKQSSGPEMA

[13] = molecular target: CDK6/cyclin D1 (Homo sapiens) (UniProt P24385+Q00534); assay: Inhibition of human CDK6/Cyclin D1 at 0.1 uM incubated for 15 mins prior to substrate addition measured after 90 mins by P33-radiolabeled assay relative to control; type: protein-complex assay
[14] = molecular target: CDK1/Cyclin A (Homo sapiens) (UniProt P06493+P20248); assay: Inhibition of human CDK1/Cyclin A at 0.1 uM incubated for 15 mins prior to substrate addition measured after 90 mins by P33-radiolabeled assay relative to control; type: protein-complex assay
Chain of CDK1/Cyclin A (Homo sapiens) (P06493 whole entry, looked up): as the sequence (P06493 whole entry, looked up) above
Chain of CDK1/Cyclin A (Homo sapiens) (P20248 whole entry, looked up): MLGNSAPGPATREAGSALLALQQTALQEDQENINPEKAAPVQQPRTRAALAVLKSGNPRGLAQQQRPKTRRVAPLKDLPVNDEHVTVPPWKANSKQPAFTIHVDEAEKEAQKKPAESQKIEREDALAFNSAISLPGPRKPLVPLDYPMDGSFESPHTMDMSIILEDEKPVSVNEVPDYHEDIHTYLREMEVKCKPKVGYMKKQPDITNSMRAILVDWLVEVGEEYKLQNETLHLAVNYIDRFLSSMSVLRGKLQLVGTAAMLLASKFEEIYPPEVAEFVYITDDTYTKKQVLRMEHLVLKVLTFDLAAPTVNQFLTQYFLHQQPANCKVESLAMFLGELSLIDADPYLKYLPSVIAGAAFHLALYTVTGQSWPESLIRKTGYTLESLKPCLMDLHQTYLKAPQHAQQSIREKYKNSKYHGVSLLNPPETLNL

[15] = molecular target: Glycogen synthase kinase-3 alpha (Homo sapiens) (UniProt P49840); assay: Inhibition of human GSK3alpha at 0.1 uM incubated for 15 mins prior to substrate addition measured after 90 mins by P33-radiolabeled assay relative to control
Chain of Glycogen synthase kinase-3 alpha (Homo sapiens) (P49840 2-483 limits assumed): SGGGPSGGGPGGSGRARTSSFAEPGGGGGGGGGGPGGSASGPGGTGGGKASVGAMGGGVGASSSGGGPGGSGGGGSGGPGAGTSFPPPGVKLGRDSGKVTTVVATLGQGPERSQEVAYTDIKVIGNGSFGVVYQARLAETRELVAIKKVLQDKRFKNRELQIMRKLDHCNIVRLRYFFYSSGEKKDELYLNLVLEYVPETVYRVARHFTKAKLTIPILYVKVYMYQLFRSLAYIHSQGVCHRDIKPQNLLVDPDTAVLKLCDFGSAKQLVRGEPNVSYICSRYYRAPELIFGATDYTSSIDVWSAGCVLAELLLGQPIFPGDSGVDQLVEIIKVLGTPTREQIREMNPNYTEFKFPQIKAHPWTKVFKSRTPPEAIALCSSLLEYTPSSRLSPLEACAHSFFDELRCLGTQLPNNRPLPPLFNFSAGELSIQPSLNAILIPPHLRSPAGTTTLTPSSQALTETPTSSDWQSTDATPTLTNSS

[16] = molecular target: Dual specificity protein kinase CLK2 (Homo sapiens) (UniProt P49760); assay: Inhibition of human CLK2 at 0.1 uM incubated for 15 mins prior to substrate addition measured after 90 mins by P33-radiolabeled assay relative to control
Chain of Dual specificity protein kinase CLK2 (Homo sapiens) (P49760 whole entry, looked up): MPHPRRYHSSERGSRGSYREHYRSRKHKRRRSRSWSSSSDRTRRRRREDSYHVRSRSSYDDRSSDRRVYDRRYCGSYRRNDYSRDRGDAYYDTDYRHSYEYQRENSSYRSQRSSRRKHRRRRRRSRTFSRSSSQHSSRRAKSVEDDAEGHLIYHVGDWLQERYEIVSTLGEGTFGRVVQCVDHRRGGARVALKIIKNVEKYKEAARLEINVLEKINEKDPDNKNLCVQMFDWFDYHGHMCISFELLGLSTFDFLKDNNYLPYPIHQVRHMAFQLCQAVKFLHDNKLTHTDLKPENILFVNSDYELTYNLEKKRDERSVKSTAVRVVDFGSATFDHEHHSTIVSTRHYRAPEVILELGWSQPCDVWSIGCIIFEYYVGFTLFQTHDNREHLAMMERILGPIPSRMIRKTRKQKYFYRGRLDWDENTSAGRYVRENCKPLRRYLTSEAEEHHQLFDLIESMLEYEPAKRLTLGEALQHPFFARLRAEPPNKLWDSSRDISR

[17] = molecular target: Glycogen synthase kinase-3 beta (Homo sapiens, UniProt P49841); assay: Inhibition of human GSK3beta at 0.1 uM incubated for 15 mins prior to substrate addition measured after 90 mins by P33-radiolabeled assay relative to control
Chain of Glycogen synthase kinase-3 beta (P49841 whole entry, looked up): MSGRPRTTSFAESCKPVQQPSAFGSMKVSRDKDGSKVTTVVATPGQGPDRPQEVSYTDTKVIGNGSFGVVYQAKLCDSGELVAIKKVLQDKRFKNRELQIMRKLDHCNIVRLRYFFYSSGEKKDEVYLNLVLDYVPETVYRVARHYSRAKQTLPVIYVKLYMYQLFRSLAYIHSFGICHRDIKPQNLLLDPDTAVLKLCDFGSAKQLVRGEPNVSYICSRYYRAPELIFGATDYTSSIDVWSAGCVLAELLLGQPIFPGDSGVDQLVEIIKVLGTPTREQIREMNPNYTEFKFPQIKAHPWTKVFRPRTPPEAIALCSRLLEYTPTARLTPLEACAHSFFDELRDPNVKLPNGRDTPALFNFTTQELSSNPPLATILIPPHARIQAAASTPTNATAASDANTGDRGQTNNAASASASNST

[18] = molecular target: Dual specificity protein kinase CLK1 (Homo sapiens) (UniProt P49759); assay: Inhibition of human CLK1 at 0.1 uM incubated for 15 mins prior to substrate addition measured after 90 mins by P33-radiolabeled assay relative to control
Chain of Dual specificity protein kinase CLK1 (Homo sapiens) (P49759 whole entry, looked up): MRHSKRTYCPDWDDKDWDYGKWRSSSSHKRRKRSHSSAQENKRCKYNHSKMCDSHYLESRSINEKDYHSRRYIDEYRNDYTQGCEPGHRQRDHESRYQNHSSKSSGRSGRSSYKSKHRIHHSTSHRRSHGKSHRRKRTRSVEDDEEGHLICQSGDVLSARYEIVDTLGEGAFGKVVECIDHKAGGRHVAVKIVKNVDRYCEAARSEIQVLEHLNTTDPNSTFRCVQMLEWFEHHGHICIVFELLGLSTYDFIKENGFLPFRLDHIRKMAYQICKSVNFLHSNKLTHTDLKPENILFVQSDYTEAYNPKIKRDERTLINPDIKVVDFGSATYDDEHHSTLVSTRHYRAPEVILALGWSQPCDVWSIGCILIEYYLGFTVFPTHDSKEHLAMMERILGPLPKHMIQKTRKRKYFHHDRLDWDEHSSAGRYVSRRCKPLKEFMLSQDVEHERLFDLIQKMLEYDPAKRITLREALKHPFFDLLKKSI

[19] = molecular target: CDK6/cyclin D3 (Homo sapiens) (UniProt P30281+Q00534); assay: Inhibition of human CDK6/Cyclin D3 at 0.1 uM incubated for 15 mins prior to substrate addition measured after 90 mins by P33-radiolabeled assay relative to control; type: protein-complex assay
CDK6/cyclin D1 = CDK6/cyclin D1 (Homo sapiens, UniProt Q00534); assay: Inhibition of CDK6/Cyclin D1 (unknown origin)-mediated phosphorylation of peptide substrate incubated for 15 mins prior to substrate addition measured after 90 mins by P33-radiolabeled assay; type: protein-complex assay
Chain of CDK6/cyclin D1 (P24385 whole entry): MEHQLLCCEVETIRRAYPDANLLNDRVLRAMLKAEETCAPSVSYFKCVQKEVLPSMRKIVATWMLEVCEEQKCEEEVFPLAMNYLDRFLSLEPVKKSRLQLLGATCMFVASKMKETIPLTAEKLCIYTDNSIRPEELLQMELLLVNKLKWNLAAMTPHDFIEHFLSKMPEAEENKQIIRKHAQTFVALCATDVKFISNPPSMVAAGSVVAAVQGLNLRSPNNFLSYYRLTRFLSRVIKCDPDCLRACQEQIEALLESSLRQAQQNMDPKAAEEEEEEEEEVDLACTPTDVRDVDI
Chain of CDK6/cyclin D1 (Q00534 whole entry): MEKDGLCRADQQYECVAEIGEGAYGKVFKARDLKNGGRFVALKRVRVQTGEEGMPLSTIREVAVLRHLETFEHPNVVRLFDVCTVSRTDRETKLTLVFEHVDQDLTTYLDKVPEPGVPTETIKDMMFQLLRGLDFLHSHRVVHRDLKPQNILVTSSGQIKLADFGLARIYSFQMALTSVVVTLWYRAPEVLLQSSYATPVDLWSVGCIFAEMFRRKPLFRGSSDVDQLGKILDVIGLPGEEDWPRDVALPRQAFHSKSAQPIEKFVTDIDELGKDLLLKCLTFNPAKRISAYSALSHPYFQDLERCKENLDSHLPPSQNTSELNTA

CDK3/Cyclin E = CDK3/Cyclin E (Homo sapiens, UniProt Q00526); assay: Inhibition of CDK3/Cyclin E (unknown origin)-mediated phosphorylation of peptide substrate incubated for 15 mins prior to substrate addition measured after 90 mins by P33-radiolabeled assay; type: protein-complex assay
Chain of CDK3/Cyclin E (P24864 whole entry): as the sequence (P24864 whole entry, looked up) above
Chain of CDK3/Cyclin E (Q00526 whole entry): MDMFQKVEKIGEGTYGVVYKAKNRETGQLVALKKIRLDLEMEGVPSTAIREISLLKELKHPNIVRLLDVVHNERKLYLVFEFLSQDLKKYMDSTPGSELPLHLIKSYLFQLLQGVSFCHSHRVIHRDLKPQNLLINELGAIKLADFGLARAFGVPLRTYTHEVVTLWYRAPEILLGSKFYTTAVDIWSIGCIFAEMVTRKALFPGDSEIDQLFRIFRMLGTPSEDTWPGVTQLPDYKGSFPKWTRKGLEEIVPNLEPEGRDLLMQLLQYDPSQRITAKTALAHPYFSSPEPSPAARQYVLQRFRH

CDK2/Cyclin A1 = CDK2/Cyclin A1 (Homo sapiens, UniProt P24941); assay: Inhibition of CDK2/Cyclin A1 (unknown origin)-mediated phosphorylation of peptide substrate incubated for 15 mins prior to substrate addition measured after 90 mins by P33-radiolabeled assay; type: protein-complex assay
CDK2/Cyclin A2 [20] = molecular target: T1, CDK2/Cyclin A2; assay: Inhibition of CDK2/Cyclin A (unknown origin)-mediated phosphorylation of peptide substrate incubated for 15 mins prior to substrate addition measured after 90 mins by P33-radiolabeled assay; type: protein-complex assay
CDK1/Cyclin A = CDK1/Cyclin A (Homo sapiens, UniProt P06493); assay: Inhibition of CDK1/Cyclin A (unknown origin)-mediated phosphorylation of peptide substrate incubated for 15 mins prior to substrate addition measured after 90 mins by P33-radiolabeled assay; type: protein-complex assay
Chain of CDK1/Cyclin A (P06493 whole entry): as the sequence (P06493 whole entry, looked up) above
Chain of CDK1/Cyclin A (P20248 whole entry, further chain): as the sequence (P20248 whole entry, looked up) above

- IC50 (CDK2/Cyclin A2 [1]): 20 nM
- inhibition [2]: Active
- EC50 (A673 [3]): 410 nM
- inhibition [9]: 90%
- inhibition [10]: 90%
- inhibition [11]: 80%
- inhibition [12]: 80%
- inhibition [13]: 80%
- inhibition [14]: 70%
- inhibition [15]: 75%
- inhibition [16]: 60%
- inhibition [17]: 60%
- inhibition [18]: 50%
- inhibition [19]: 85%
- IC50 (CDK6/cyclin D1): 6.6 nM
- IC50 (CDK3/Cyclin E): 38 nM
- IC50 (CDK2/Cyclin A1): 1.8 nM
- IC50 (CDK2/Cyclin A2 [20]): 1.1 nM
- IC50 (CDK1/Cyclin A): 7.6 nM
Structure (SMILES): Nc1nc(Nc2ccc(S(N)(=O)=O)cc2)sc1C(=O)c1ccccc1[N+](=O)[O-]
- Activity (NCI-H929): 26%
- IC50 [4]: 1600 nM
- IC50 (T47D): 500 nM
- IC50 (A673 [5]): 270 nM
- IC50 (SK-BR-3): 490 nM
- IC50 [6]: 20000 nM
- IC50 [7]: 16000 nM
- IC50 [8]: 9000 nM
- IC50 (MDA-MB-468): 300 nM
